The record followed here is ChEMBL document CHEMBL1156901, “Novel matrix metalloproteinase inhibitors derived from quinoxalinone scaffold (Part I)” (Bioorg Med Chem, 2010).

The IC50 is the concentration at which inhibition is half-maximal.

Structures are written as SMILES. Activity calls are given as the source filed them. The calls are words filed in the database; no cut-off is given here.

Experiment [1] addresses 72 kDa type IV collagenase (Homo sapiens, UniProt P08253). Description: Inhibition of MMP2. In outline: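 Gelatinase A (MMP-2) with succinylated gelatin substrate and inhibitor in 50 mM sodium borate, pH 8.5, incubated 30 min at 37 °C. 0.03% trinitrobenzenesulfonic acid then added for a further 20 min. Absorbance read at 450 nm.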
In experiment [2] the target is Aminopeptidase N (Sus scrofa) (UniProt P15145). Description: Inhibition of APN assessed as substrate hydrolysis by UV/vis spectrophotometer.
Sequence of Aminopeptidase N (Sus scrofa) (P15145 whole entry, looked up): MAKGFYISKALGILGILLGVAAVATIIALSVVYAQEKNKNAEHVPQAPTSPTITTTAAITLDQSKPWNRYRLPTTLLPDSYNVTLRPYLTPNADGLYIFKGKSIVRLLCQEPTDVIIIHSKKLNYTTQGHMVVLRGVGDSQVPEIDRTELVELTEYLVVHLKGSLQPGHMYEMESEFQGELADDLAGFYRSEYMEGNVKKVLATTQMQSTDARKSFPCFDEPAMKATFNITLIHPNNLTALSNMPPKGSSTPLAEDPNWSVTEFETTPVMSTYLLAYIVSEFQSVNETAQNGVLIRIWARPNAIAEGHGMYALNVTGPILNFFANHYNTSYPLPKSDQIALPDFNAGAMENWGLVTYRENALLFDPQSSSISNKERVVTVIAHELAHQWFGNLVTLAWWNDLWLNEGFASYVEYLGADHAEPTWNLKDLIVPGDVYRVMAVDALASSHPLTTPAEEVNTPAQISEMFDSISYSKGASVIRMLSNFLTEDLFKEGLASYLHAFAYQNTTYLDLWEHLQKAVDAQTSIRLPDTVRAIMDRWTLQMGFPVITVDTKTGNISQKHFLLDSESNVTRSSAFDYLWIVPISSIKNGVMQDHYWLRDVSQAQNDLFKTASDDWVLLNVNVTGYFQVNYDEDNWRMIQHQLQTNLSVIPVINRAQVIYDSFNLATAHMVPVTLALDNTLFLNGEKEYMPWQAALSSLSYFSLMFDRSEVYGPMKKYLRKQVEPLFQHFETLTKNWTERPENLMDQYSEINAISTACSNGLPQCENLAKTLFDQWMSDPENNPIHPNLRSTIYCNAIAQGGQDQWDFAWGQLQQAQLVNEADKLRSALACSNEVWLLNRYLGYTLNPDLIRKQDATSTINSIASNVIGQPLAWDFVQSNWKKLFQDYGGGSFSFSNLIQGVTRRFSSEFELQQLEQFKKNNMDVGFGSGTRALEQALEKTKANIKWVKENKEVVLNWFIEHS
The subject of experiment [3] is SK-OV-3. The experiment in a line: Antiproliferative activity against human SKOV3 cells after 48 hrs by MTT assay. Format: functional, cell-based. Conditions: SK-OV-3, 48 h. In outline:
(§1)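 RPMI1640 with 10% FBS, 37 °C, 5% CO2. Cells seeded at 10,000 per well and grown 4 h in complete medium. Compound added at 1600, 800, 400, 200 or 100 µg/ml for 48 h. 0.5% MTT then added for 4 h, formazan dissolved in DMSO over 15 min, OD read at 570 nm. IC50 taken as concentration giving 50% growth inhibition.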
In general terms: Formazan colour is commonly taken as a measure of viable cells.

In experiment [4] the test system is HL-60. The experiment in a line: Antiproliferative activity against human HL60 cells after 48 hrs by MTT assay. Format: functional, cell-based. In short, it runs like this: as §1
For experiment [5], the system named is K562. The experiment in a line: Antiproliferative activity against human K562 cells after 48 hrs by MTT assay. The class given is functional, cell-based. In short, it runs like this: as §1

Sequence of 72 kDa type IV collagenase (P08253 whole entry): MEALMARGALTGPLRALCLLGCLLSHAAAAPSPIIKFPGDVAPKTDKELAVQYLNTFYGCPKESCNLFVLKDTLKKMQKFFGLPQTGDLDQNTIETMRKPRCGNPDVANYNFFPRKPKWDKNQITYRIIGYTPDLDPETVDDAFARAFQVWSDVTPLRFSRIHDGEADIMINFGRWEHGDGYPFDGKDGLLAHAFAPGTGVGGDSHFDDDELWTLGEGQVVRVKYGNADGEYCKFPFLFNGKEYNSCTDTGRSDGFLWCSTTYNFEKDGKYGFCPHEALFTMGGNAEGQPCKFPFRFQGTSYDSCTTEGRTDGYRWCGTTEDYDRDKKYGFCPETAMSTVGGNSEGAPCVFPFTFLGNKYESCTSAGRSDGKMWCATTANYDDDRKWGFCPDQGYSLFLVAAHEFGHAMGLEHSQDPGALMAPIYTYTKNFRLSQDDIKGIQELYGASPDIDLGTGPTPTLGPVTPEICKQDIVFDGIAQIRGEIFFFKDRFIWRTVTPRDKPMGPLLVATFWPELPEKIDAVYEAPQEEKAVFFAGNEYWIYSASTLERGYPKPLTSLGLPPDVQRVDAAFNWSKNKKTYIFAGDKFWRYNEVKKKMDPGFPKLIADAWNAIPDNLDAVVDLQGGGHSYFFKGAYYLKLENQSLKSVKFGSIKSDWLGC

For `Cc1nc2ccccc2n(CC(=O)N[C@@H](Cc2ccccc2)C(=O)NC(C)C)c1=O`, the values for the IC50 in experiment [1] and in experiment [2] were 9430 µM and “Not Active”, respectively.

`COc1ccc(/C=C/C(=O)N2C[C@@H](NC(=O)c3cccnc3)C[C@H]2C(=O)NO)cc1OC`: the IC50 in experiment [1] is 5.6 µM; in experiment [3], 0.21 mM; in experiment [2] it was “Not Active”.

In the case of `Cc1nc2ccccc2n(CC(=O)N[C@@H](Cc2ccccc2)C(=O)Nc2cccnc2)c1=O`, the IC50 was 30 µM in experiment [1] and “Not Active” in experiment [2].

With `Cc1cccc(NC(=O)[C@H](Cc2ccccc2)NC(=O)Cn2c(=O)c(C)nc3ccccc32)c1`, the IC50 is 6460 µM in experiment [1] and “Not Active” in experiment [2].

With `COC(=O)CCCNC(=O)[C@H](Cc1ccccc1)NC(=O)Cn1c(=O)c(C)nc2ccccc21`, the values for the IC50 in experiment [1] and in experiment [2] were 2760 µM and “Not Active”, respectively.

As for `Cc1nc2ccccc2n(CC(=O)N[C@@H](Cc2ccccc2)C(=O)Nc2ccc(Br)cc2)c1=O`, the IC50 in experiment [1] is 2000 µM; in experiment [2] it was “Not Active”.

On to `CCCNC(=O)[C@H](Cc1ccccc1)NC(=O)Cn1c(=O)c(C)nc2ccccc21`, for which the IC50 in experiment [1] is 56.6 µM; in experiment [2] it was “Not Active”.

Consider `Cc1nc2ccccc2n(CC(=O)N[C@@H](Cc2ccccc2)C(=O)Nc2ccccc2)c1=O`, for which the IC50 was 58.1 µM in experiment [1] and “Not Active” in experiment [2].

Turning to `Cc1nc2ccccc2n(CC(=O)N[C@@H](Cc2ccccc2)C(=O)Nc2ccc(F)c(Cl)c2)c1=O`, the IC50 was 1360 µM in experiment [1] and “Not Active” in experiment [2].

For `CCN(CC)C(=O)[C@H](Cc1ccccc1)NC(=O)Cn1c(=O)c(C)nc2ccccc21`, the 50% inhibitory concentration (IC50) in experiment [1] is 105 µM; in experiment [2], “Not Active”.

As to `Cc1ccc(NC(=O)[C@H](Cc2ccccc2)NC(=O)Cn2c(=O)c(C)nc3ccccc32)cc1`, the figures for the IC50 in experiment [1], in experiment [3] and in experiment [2] were 10.5 µM, 1.98 mM and “Not Active”, respectively. Besides, the outcome in experiment [4] and in experiment [5] was inactive.

As for `CCCCNC(=O)[C@H](Cc1ccccc1)NC(=O)Cn1c(=O)c(C)nc2ccccc21`, the IC50 in experiment [1] is 106 µM; in experiment [2] it was “Not Active”.

With `Cc1nc2ccccc2n(CC(=O)N[C@@H](Cc2ccccc2)C(=O)Nc2ccc(Cl)cc2)c1=O`, the results for the concentration for half-maximal inhibition (IC50) in experiment [1] and in experiment [2] were 624 µM and “Not Active”, respectively.

`Cc1nc2ccccc2n(CC(=O)N[C@@H](Cc2ccccc2)C(=O)Nc2ccc(Cl)c(Cl)c2)c1=O`: the IC50 in experiment [1] was 26.2 µM; in experiment [3], 3.02 mM; in experiment [2], “Not Active”. Moreover, the result in experiment [4] and in experiment [5] was inactive.

Take `Cc1nc2ccccc2n(CC(=O)N[C@@H](Cc2ccccc2)C(=O)Nc2ccc(F)cc2)c1=O`: the IC50 is 124 µM in experiment [1] and “Not Active” in experiment [2].

As for `Cc1nc2ccccc2n(CC(=O)N[C@@H](Cc2ccccc2)C(=O)Nc2ccc(F)c(F)c2)c1=O`, the half-maximal inhibitory concentration (IC50) was 24.2 µM in experiment [1] and “Not Active” in experiment [2].

Regarding `Cc1ccccc1NC(=O)[C@H](Cc1ccccc1)NC(=O)Cn1c(=O)c(C)nc2ccccc21`, the IC50 was 37.3 µM in experiment [1] and “Not Active” in experiment [2].

As to `COC(=O)C(CC(C)C)NC(=O)[C@@H](Cc1ccccc1)NC(=O)Cn1c(=O)c(C)nc2ccccc21` (stereo not given in full), the IC50 is 1750 µM in experiment [1] and “Not Active” in experiment [2].

In the case of `COC(=O)CCCCCNC(=O)[C@H](Cc1ccccc1)NC(=O)Cn1c(=O)c(C)nc2ccccc21`, the IC50 in experiment [1] is 11500 µM; in experiment [2], “Not Active”.
